Test results from ChEMBL document CHEMBL3525958 (Drug Metab Dispos, 2013).
Blank lines part the entries; values can stand above or below the compound they belong to.

Key:
[1] = Activity at human P-glycoprotein expressed in pig LLC-PK1 cells at 50 uM after 90 mins by liquid scintillation counting; assay type: ADME, cell-based
[2] = Activity at human P-glycoprotein expressed in pig LLC-PK1 cells at 100 uM after 90 mins by liquid scintillation counting; assay type: ADME, cell-based
[3] = Activity at human P-glycoprotein expressed in pig LLC-PK1 cells at 25 uM after 90 mins by liquid scintillation counting; assay type: ADME, cell-based
[4] = Activity at human P-glycoprotein expressed in pig LLC-PK1 cells assessed as rate of transport at 5 uM after 90 mins by liquid scintillation counting; assay type: ADME, cell-based
Method in brief: (§1)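 Human P-gp-cDNA LLC-PK1 cells and vector-only (mock) cells were cultured on collagen-coated inserts for 7 days. […] Facilitated rate v = IA/(filter area × time), where IA is the net P-gp-dependent pmol transported.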

[5] = Activity at human P-glycoprotein expressed in pig LLC-PK1 cells at 10 uM after 60 mins by liquid scintillation counting; assay type: ADME, cell-based; settings: llc-pk1, 1 h
[6] = Activity at human P-glycoprotein expressed in pig LLC-PK1 cells assessed as rate of transport at 10 uM after 120 mins by liquid scintillation counting; assay type: ADME, cell-based; settings: llc-pk1, 2 h; method in brief: as §1
[7] = Activity at human P-glycoprotein expressed in pig LLC-PK1 cells assessed as rate of transport at 100 uM after 90 mins by liquid scintillation counting; assay type: ADME, cell-based; method in brief: as §1
[8] = Activity at human P-glycoprotein expressed in pig LLC-PK1 cells assessed as rate of transport at 25 uM after 90 mins by liquid scintillation counting; assay type: ADME, cell-based; method in brief: as §1
[9] = Activity at human P-glycoprotein expressed in pig LLC-PK1 cells assessed as rate of transport at 10 uM after 60 mins by liquid scintillation counting; assay type: ADME, cell-based; settings: llc-pk1, 1 h; method in brief: as §1
[10] = Activity at human P-glycoprotein expressed in pig LLC-PK1 cells assessed as rate of transport at 50 uM after 90 mins by liquid scintillation counting; assay type: ADME, cell-based; method in brief: as §1
[11] = Activity at human P-glycoprotein expressed in pig LLC-PK1 cells at 10 uM after 120 mins by liquid scintillation counting; assay type: ADME, cell-based; settings: llc-pk1, 2 h
[12] = Activity at human P-glycoprotein expressed in pig LLC-PK1 cells at […] after 90 mins by liquid scintillation counting; assay type: ADME, cell-based
[13] = Activity at human P-glycoprotein expressed in pig LLC-PK1 cells assessed as rate of transport at […] after 90 mins by liquid scintillation counting; assay type: ADME, cell-based
[14] = Activity at human P-glycoprotein expressed in pig LLC-PK1 cells at 10 uM after 90 mins by liquid scintillation counting; assay type: ADME, cell-based
[15] = Activity at human P-glycoprotein expressed in pig LLC-PK1 cells assessed as rate of transport at 10 uM after 90 mins by liquid scintillation counting; assay type: ADME, cell-based; method in brief: as §1
[16] = Activity at human P-glycoprotein expressed in pig LLC-PK1 cells at 5 uM after 90 mins by liquid scintillation counting; assay type: ADME, cell-based
[17] = Oral bioavailability in dog; assay type: ADME, organism-based, Canis lupus familiaris; settings: in vivo
[18] = Ratio of drug level in brain to blood in po dosed rat; assay type: ADME, organism-based
[19] = Ratio of Cmax in milk to plasma in lactating rat; assay type: ADME; settings: female
[20] = Oral bioavailability in human; assay type: ADME, organism-based; settings: in vivo
[21] = Ratio of AUC in milk to plasma in lactating rat; assay type: ADME; settings: female, read-out: Ratio AUC
[22] = Oral bioavailability in rat; assay type: ADME, organism-based; settings: in vivo
P-glycoprotein (human) = experiment: Efflux ratio of apparent permeability from basolateral to apical side over apical to basolateral side in pig LLC-PK1 cells expressing human P-glycoprotein at 5 uM by liquid scintillation counting; assay type: ADME, cell-based, Sus scrofa
P-gp [23] = experiment: Apparent permeability in human Caco2 cells assessed as 50 uM P-gp inhibitor ketoconazole-mediated inhibition of digoxin efflux at 5 uM by liquid scintillation counting; assay type: ADME, cell-based; settings: Caco-2 cells, with ketoconazole 50 uM
Method in brief: (§2)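 Caco-2 monolayers (passages 17–40, 13–22 days post-seeding) were used. Bidirectional transport ran for 2 h at 37°C, shaken at 50 rpm, in HBSS/10 mM HEPES pH 7.4. […] Inhibitors were present in both chambers: ketoconazole or cyclosporin A (20 or 50 µM), Ko134 (1 or 11 µM), or probenecid with the 20 µM runs. Results are % inhibition of efflux ratio.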

P-gp [24] = experiment: Apparent permeability in human Caco2 cells assessed as 50 uM P-gp inhibitor cyclosporin A-mediated inhibition of digoxin efflux at 5 uM by liquid scintillation counting; assay type: ADME, cell-based; settings: Caco-2 cells, with cyclosporin A 50 uM; method in brief: as §2
BCRP [25] = experiment: Permeability in human Caco2 cells assessed as 11 uM BCRP inhibitor Ko134-mediated inhibition of digoxin at 5 uM by liquid scintillation counting; assay type: ADME, cell-based; settings: Caco-2, with Ko134 11 uM; method in brief: as §2
[26] = Apparent permeability from basolateral to apical side of human Caco2 cells at 5 uM by liquid scintillation counting; settings: Caco-2
[27] = Apparent permeability from apical to basolateral side of human Caco2 cells at 5 uM by liquid scintillation counting; settings: Caco-2
BCRP [28] = experiment: in vitro; settings: human, Caco-2, with Ko134 11 uM
BCRP [29] = experiment: Efflux ratio of apparent permeability from basolateral to apical side over apical to basolateral side in MDCK2 cells expressing human BCRP at 5 uM by liquid scintillation counting; assay type: ADME, cell-based, Canis lupus familiaris, MDCK-II; settings: dog
Method in brief: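 MDCKII cells, mock or carrying human BCRP cDNA, were cultured 4 days on transwell inserts, with 10 mM sodium butyrate added 24 h before assay. Cells were pre-incubated 10 min in modified Krebs-Henseleit buffer with 5 mM glucose at 37°C. […] Samples were scintillation counted, and efflux ratio = PcB-A/PcA-B.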

Intrinsic activity [1]: 1485 pmol
Intrinsic activity [2]: 2772 pmol
Intrinsic activity [3]: 548 pmol
Drug transport [4]: 139 pmol/cm2/hr
Intrinsic activity [5]: 146 pmol
Drug transport [6]: 474 pmol/cm2/hr
Drug transport [7]: 5962 pmol/cm2/hr
Drug transport [8]: 1179 pmol/cm2/hr
Drug transport [9]: 471 pmol/cm2/hr
Drug transport [10]: 3194 pmol/cm2/hr
Intrinsic activity [11]: 294 pmol
Intrinsic activity [12]: 33 pmol
Drug transport [13]: 71 pmol/cm2/hr
Intrinsic activity [14]: 167 pmol
Drug transport [15]: 360 pmol/cm2/hr
Intrinsic activity [16]: 64 pmol
SMILES: COc1ccc(-n2nc(C(N)=O)c3c2C(=O)N(c2ccc(N4CCCC[14C]4=O)cc2)CC3)cc1

bioavailability [17]: 70%
Kp [18]: < 0.1
Kp [19]: 8
bioavailability [20]: 50%
Kp [21]: 30
bioavailability [22]: 30%
SMILES: COc1ccc(-n2nc(C(N)=O)c3c2C(=O)N(c2ccc(N4CCCCC4=O)cc2)CC3)cc1 [APIXABAN]

efflux ratio at 5 µM (P-glycoprotein (human)): > 7
inhibition at 5 µM (P-gp [23]): 100%
inhibition at 5 µM (P-gp [24]): 98%
inhibition at 5 µM (BCRP [25]): 50%
Papp B→A at 5 µM [26]: 20.5 ×10⁻⁶ cm/s
Papp A→B at 5 µM [27]: 2.3 ×10⁻⁶ cm/s
SMILES: C[C@H]1O[C@@H](O[C@H]2[C@@H](O)C[C@H](O[C@H]3[C@@H](O)C[C@H](O[C@H]4CC[C@@]5(C)[C@H](CC[C@@H]6[C@@H]5C[C@@H](O)[C@]5(C)[C@@H](C7=CC(=O)OC7)CC[C@]65O)C4)O[C@@H]3C)O[C@@H]2C)C[C@H](O)[C@@H]1O [DIGOXIN]

inhibition at 5 µM (BCRP [28]): 78%
SMILES: O=C1CN(/N=C/c2ccc([N+](=O)[O-])o2)C(=O)N1 [NITROFURANTOIN]

efflux ratio at 5 µM (BCRP [29]): 10
SMILES: COc1cc2nc(N3CCN(C(=O)c4ccco4)CC3)nc(N)c2cc1OC [PRAZOSIN]
